Hits are enriched below; roughly 2.6% of the tested compounds scored in any of these assays.
PRMT1 FP inh: PRMT1 methyltransferase inhibitors, primary screen, biochemical, fluorescence polarization; Protein arginine N-methyltransferase 1 (Homo sapiens), Q99873; recombinant PRMT1, activity-based probe fluorescence polarization; inhibition, % at 2.79 µM; 1.3% of 370,000 active; AID 652257, 2013;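 active = inhibition above about 21% made by adding two undisclosed values, limit read from the data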
HTRA1 inhibitor: HTRA1 serine protease inhibitors, primary screen, biochemical, fluorescence polarization, HTS; 0.5% of 340,000 active; Q92743; inhibition, % at 5.96 µM; recombinant HTRA1, FP-rhodamine activity-based probe; in the data active = inhibition above about 36%;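 also: 0% = enzyme with DMSO and 100% = wells lacking enzyme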
Target sequence (Q92743 whole entry, looked up): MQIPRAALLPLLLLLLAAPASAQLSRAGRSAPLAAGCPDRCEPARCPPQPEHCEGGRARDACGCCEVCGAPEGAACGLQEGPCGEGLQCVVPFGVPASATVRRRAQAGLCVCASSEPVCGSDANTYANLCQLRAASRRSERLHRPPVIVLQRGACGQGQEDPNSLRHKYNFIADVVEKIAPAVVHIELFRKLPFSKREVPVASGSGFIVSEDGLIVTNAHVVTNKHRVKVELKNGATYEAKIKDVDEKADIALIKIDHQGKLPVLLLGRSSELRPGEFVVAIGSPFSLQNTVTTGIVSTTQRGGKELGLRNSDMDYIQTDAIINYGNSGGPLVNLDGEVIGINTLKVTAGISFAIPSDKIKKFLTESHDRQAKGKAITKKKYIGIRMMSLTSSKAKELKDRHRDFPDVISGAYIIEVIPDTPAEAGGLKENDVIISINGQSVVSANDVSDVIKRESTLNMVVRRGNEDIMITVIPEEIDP
mABHD4 FP: ABHD4 inhibitors, primary screen, biochemical, fluorescence polarization, mouse | inhibition, % at 8.92 µM | (Lyso)-N-acylphosphatidylethanolamine lipase (Mus musculus), Q8VD66 | AID 720543, 2013 | 0.54% of 370,000 active | purified mABHD4, FP-Rh probe fluorescence polarization;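 active = inhibition exceeding the mean over every tested compound plus 3 SD, cut at about 30% in these data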;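 also: 0% = plate median of compound wells and 100% = S159A mutant with DMSO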
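system = mouse ABHD4 enzyme, wild type | medium = HEPES pH 7.0, NaCl, Pluronic buffer | also added = FP-Rh probe | incubation = Enzyme–compound pre-incubation 45 min, then probe 60 min, both 25 °C | technique = fluorescence polarization, excitation 525 nm, emission 598 nm, BODIPY TMR filters | controls = S159A mutant high control, sample median low control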
SIAE primary: human SIAE inhibitors, primary screen, biochemical, fluorescence polarization, FP-Rh probe, 1536-well HTS. SIAE FP-Rh probe binding. 0.69% of 370,000 active. Sialate O-acetylesterase (Homo sapiens), Q9HAT2. inhibition, % at 9.66 µM;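 active = inhibition above a cutoff: mean of compounds within the control limits plus 3 SD of those, cut at about 17% in these data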;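 also: 0% = plate median of compound wells and 100% = probe without SIAE protein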
TCR-CD3 inh: inhibitors of human TCR-CD3 interaction, primary screen, biochemical, fluorescence, TAMRA-labeled TCR probe | 0.37% of 360,000 active | AID 651800, 2012 | T-cell receptor (TCR) | inhibition, % at 9.4 µM; in the data active = inhibition above about 19%;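 also: recombinant mutant TCR 2C K166C tagged with TAMRA read by polarization; 0% = receptor in buffer alone and 100% = receptor with positive control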
PRMT1 confirm: PRMT1 methyltransferase inhibitors, confirmation, biochemical, fluorescence polarization, triplicate. shares compounds with PRMT1 FP inh. recombinant His-PRMT1, activity-based probe fluorescence polarization. inhibition, % at 2.79 µM. 42% of 3,300 active;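 active = mean inhibition across replicates above the hit cutoff derived for the earlier primary screen, cut at about 22% in these data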
Active calls of the source: *; . = not tested or not shown.

SMILES	PRMT1 FP inh	HTRA1 inhibitor	mABHD4 FP	SIAE primary	TCR-CD3 inh	PRMT1 confirm
Cc1sc(Cc2nc(O)cs2)nc1-c1ccccc1	58*	.	-1	3	-1	14
COc1ccc(C(=O)NC(=S)NC2CCSC2=O)cc1 (stereo unspecified)	29*	-1	-4	7	7	7
CCOC(=S)SCc1cn2cccc(C)c2n1	57*	5	-14	-5	6	12
CC(=O)N1c2ccc(S(=O)(=O)N(C)CC(=O)NC3CCCC3)cc2CC1C (stereo unspecified)	0	1	9	0	-1	.
Cc1cccc(NC(=O)CN(C)C(=O)/C=C/c2ccccc2)c1C	2	-1	-2	10	1	.
CCCNC(=O)C1(C)CCCN(C(=O)Cc2cccc(OC)c2)C1 (stereo unspecified)	1	.	7	4	-5	.
CCNC(=O)C1(C)CCCN(C(=O)c2sccc2C)C1 (stereo unspecified)	2	.	1	1	-6	.
Cc1[nH]n(-c2ccccc2)c(=S)c1C=Nc1ccc([N+](=O)[O-])cc1	87*	0	5	2	0	96*
CN=Cc1sc2ccccc2c1O	52*	4	1	-10	-9	27*
O=C(CSc1nnc(COc2ccccc2)n1Cc1ccco1)NCc1ccco1	29*	-2	-2	-2	8	13
Cc1ccc2[nH]c3c(c2c1)CN(C(=O)CN1CCN(c2cccc(C)c2C)CC1)CC3	21	-22	-1	0	0	.
CCCCOc1ccc(N2C(=O)CC(NCCc3ccc(S(N)(=O)=O)cc3)C2=O)cc1 (stereo unspecified)	40*	-4	2	4	4	6
O=C(COC(=O)c1ccc(F)cc1F)Nc1cccc(S(=O)(=O)N2CCOCC2)c1	0	2	-7	1	8	.
Cc1cnc(NC(=O)CSc2nnc(COc3c(C)cccc3C)o2)s1	38*	3	1	4	-10	-5
O=C(O)CCC(=O)Nc1sc2c(c1C(=O)Nc1ccccc1)CCCCC2	38*	9	14	-3	0	5
CCN(C(=O)Cn1nc(C)n2c(cc3cc(C)ccc32)c1=O)c1ccccc1	2	-3	-5	0	-2	.
CC(C)n1cc(/C=C/c2cc[n+](C)cc2)c2ccccc21	31*	-7	-9	-2	7	19
COc1cc(CCN=Cc2cccc(OC)c2O)c([N+](=O)[O-])cc1OC	0	.	1	7	-1	.
CCc1ccc(OCC(=O)Nc2nnc(-c3ccco3)s2)cc1	34*	-5	-8	9	11	3
CSc1cccc(CN2CCC(Oc3ccc(C(=O)N4CCCCC4)cc3)CC2)c1	-3	-12	3	0	6	.
O=C(/C=C/c1ccc([N+](=O)[O-])cc1)N(c1ccccn1)C1CCCCC1	28*	-2	7	5	-11	20
O=C(CSc1nnc(-c2ccccc2F)n1C1CCCCC1)Nc1cc(C(=O)O)ccc1Cl	3	-3	-7	5	7	.
Cc1ccc(CNC(=O)CSc2c3c(nc4cc(Cl)ccc24)CCCC3)o1	60*	21	13	5	0	16
COc1cccc(Nc2nc(-c3ccc(O)cc3)cs2)c1	4	17	18	9	-1	.
O=C(/C=C/c1ccccc1)NC(=S)NNC(=O)c1cccnc1	-4	7	21	8	9	.
SMILES	PRMT1 FP inh	HTRA1 inhibitor	mABHD4 FP	SIAE primary	TCR-CD3 inh	PRMT1 confirm
CCN(C[C@H]1N[C@@](C)(C(=O)OC)[C@H]2C(=O)N(Cc3ccccc3)C(=O)[C@@H]12)C(=O)Nc1ccc(Cl)cc1	1	0	-11	-7	-1	.
CCc1ccc(NC(=O)c2nc(S(=O)(=O)Cc3ccccc3)ncc2Cl)cc1	31*	-9	-17	-9	-5	26*
S=c1[nH]nc(-c2ccco2)n1/N=C/c1cccc(Cl)c1Cl	33*	-10	8	-15	5	33*
CC(=O)Nc1ccc(SC[C@H](Cc2ccccc2)N2CCN(CC(C)C)CCC2=O)cc1	19	-8	-1	-8	-6	.
Cc1ccc2c(C)cc[n+](CCCS(=O)(=O)[O-])c2c1	-2	3	-4	5	-6	.
C=CCOc1ccc(C2C(C(=O)c3cccs3)=C(O)C(=O)N2c2nnc(C)s2)cc1 (stereo unspecified)	41*	-11	-9	-9	3	25*
COc1ccc(NC(=O)COC(=O)Cc2ccsc2)c(OC)c1	-3	-2	-6	3	-1	.
COC(=O)[C@]12CCCCC=C1N(Cc1ccccc1)C(=O)[C@H](CC(=O)NCc1ccc(OC)c(OC)c1)C2	1	.	2	4	4	.
CCOc1ccc(-c2c(=O)n(OCc3ccccn3)c3ccccc3[n+]2[O-])cc1	0	0	4	-2	5	.
COc1ccc(CCN2C(=O)CC(C(N)=O)SC2=Nc2ccccc2)cc1 (stereo unspecified)	0	-3	4	-6	9	.
CN(C)/C=C1/Sc2ccccc2C1=O	57*	1	2	-1	-9	29*
COc1cc(OC)cc(C(=O)NC(=S)NNC(=O)Cc2cccs2)c1	28*	4	-10	-6	16	3
COc1cccc(NC(=O)N(C)C[C@H]2OCc3cn(nn3)CCCC(=O)N([C@H](C)CO)C[C@@H]2C)c1	2	.	-1	3	5	.
COc1cccc(C(=O)NN2c3ccccc3CCc3ccccc32)c1	0	-10	5	-3	5	.
C[C@H](CO)N1C[C@H](C)[C@@H](CN(C)C(=O)c2cccnc2)Oc2ncc(Br)cc2C1=O	-1	3	0	-1	-4	.
Brc1ccc2nc(-c3ccco3)c(Cc3ccccc3)n2c1	42*	.	-3	-4	0	15
O=S(=O)([O-])CCC[n+]1c(SCCCS(=O)(=O)O)sc2ccc(Cl)cc21	71*	-6	-1	6	1	75*
Cc1ccc(N=c2ssnc2Cl)cc1	70*	11	7	2	3	89*
O=C(CSc1ccc2ccccc2n1)NCCCN1CCCC1=O	1	9	5	1	7	.
CC(C)c1nnc(N2C(=O)C(O)=C(C(=O)c3cccs3)C2c2ccccc2)s1 (stereo unspecified)	79*	-10	-23	-21	-5	76*

Assay outcomes deposited in PubChem BioAssay by The Scripps Research Institute Molecular Screening Center.
